The record followed here is ChEMBL document CHEMBL1136016, “Synthesis, biological activity, and molecular modeling investigation of new pyrazolo[4,3-e]-1,2,4-triazolo[1,5-c]pyrimidine derivatives as human A(3) adenosine receptor antagonists” (J Med Chem, 2002).

SMILES strings stand for the structures.

The target in experiment [1] is T1, Adenosine receptor A1 (Homo sapiens, UniProt P30542).
T1 sequence (P30542 whole entry): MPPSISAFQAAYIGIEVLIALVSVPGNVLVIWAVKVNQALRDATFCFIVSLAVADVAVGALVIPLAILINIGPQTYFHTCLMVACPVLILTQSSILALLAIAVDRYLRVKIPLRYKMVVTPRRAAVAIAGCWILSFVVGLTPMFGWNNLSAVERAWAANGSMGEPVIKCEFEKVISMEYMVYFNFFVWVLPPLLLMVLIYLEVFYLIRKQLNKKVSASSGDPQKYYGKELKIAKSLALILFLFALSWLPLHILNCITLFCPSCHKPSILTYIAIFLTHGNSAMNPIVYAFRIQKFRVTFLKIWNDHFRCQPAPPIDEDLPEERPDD
Briefly: Displacement of [3H]DPCPX from human Adenosine A1 receptor expressed in CHO cells; range 525-691. The class given is cell-based. (In general: Displacement assays read how much labelled ligand stays bound in the presence of the test substance.)

The target of experiment [2] is T2, Adenosine receptor A2b (Homo sapiens, UniProt P29275).
T2 sequence (P29275 whole entry): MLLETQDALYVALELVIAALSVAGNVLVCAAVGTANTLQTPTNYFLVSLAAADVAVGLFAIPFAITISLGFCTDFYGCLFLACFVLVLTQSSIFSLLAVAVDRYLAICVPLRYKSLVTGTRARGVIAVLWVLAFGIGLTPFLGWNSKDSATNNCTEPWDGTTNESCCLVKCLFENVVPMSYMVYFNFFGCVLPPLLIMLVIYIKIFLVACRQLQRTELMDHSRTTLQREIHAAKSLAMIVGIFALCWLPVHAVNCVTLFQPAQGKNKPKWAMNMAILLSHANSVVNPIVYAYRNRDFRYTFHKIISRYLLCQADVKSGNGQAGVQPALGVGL
Briefly: Displacement of [3H]DPCPX from human Adenosine A2B receptor expressed in HEK293 cells; range 89-116. The class given is cell-based. The procedure, abridged:
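Membranes from HEK-293 cells with human recombinant A2B receptor. Incubation 60 min at 25 °C in 50 mM Tris HCl, 10 mM MgCl2, 1 mM EDTA, 0.1 mM benzamidine, pH 7.4, with 2 IU/mL adenosine deaminase and 40 nM [3H]DPCPX. At least six to eight test concentrations. Nonspecific binding defined with NECA. n = 3-6.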

Experiment [3] has as its target T3, Adenosine receptor A2a (Homo sapiens, UniProt P29274). Briefly: Displacement of [3H]SCH-58261 from human Adenosine A2A receptor expressed in HEK293 cells; range 312-515. In kind it is cell-based.
For experiment [4], the target named is Adenosine receptors; A2b & A3 (Homo sapiens) (UniProt P29275+P0DMS8). Briefly: Selectivity ratio (h2B/hA3). The class given is protein assay.
Experiment [5] addresses Adenosine receptors; A1 & A3 (Homo sapiens) (UniProt P30542+P0DMS8). Briefly: Selectivity ratio (hA1/hA3). In kind it is protein assay.
The target of experiment [6] is T4, Adenosine receptor A3 (Homo sapiens, UniProt P0DMS8).
T4 sequence (P0DMS8 whole entry): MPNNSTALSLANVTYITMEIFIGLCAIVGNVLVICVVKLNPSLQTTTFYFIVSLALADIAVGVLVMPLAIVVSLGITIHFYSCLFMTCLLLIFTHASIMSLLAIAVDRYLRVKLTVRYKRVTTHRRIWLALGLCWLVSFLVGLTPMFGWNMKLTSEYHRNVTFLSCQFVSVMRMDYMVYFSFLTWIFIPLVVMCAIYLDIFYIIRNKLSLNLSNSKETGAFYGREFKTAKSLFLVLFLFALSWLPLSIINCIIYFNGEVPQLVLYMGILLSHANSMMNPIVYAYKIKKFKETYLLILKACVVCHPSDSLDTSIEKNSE
Briefly: biochemical.

Experiment [7] has as its target T4, Adenosine receptor A3. Briefly: Inhibition of IB-MECA agonist-mediated cAMP production in membranes of CHO cells expressing human Adenosine A3 receptor. In kind it is functional, cell-based. The procedure, abridged:
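Human A3-CHO membranes (in 50 mM Tris HCl, 10 mM MgCl2, 1 mM EDTA, pH 7.4) were preincubated for 10 min at 37 °C with 5 µM GTP, 0.5 mM Ro 20-1724 and 2.0 IU/mL adenosine deaminase. IB-MECA (100 nM) or antagonist was then added with 1 mM ATP and forskolin for 10 min. The reaction was stopped by 2 min boiling. cAMP was measured by [3H]cAMP competitive protein binding using beef adrenal binding protein, 150 min at 4 °C.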
(In general: Cyclic AMP is a second messenger, typically raised through Gs and lowered through Gi signalling.)

In experiment [8] the target is T4, Adenosine receptor A3. Briefly: Displacement of [3H]MRE3008-F20 from human Adenosine A3 receptor expressed in HEK cells; range 0.13-0.20. The class given is cell-based, HEK293.
Experiment [9] deals with T1, Adenosine receptor A1. Briefly: biochemical.
In experiment [10] the target is T2, Adenosine receptor A2b. Briefly: biochemical.
Experiment [11] has as its target T3, Adenosine receptor A2a. Briefly: biochemical.
The target in experiment [12] is T2, Adenosine receptor A2b. Briefly: Displacement of [3H]DPCPX from human Adenosine A2B receptor expressed in HEK293 cells; range 67-141. The class given is cell-based. The essentials: (§1)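 Competition binding on membranes of HEK-293 cells carrying recombinant human A2B receptor. Incubation 60 min at 25 °C in 50 mM Tris HCl pH 7.4 with 10 mM MgCl2, 1 mM EDTA, 0.1 mM benzamidine and 2 IU/mL adenosine deaminase. Radioligand 40 nM [3H]DPCPX, at least six to eight test concentrations. NECA defined nonspecific binding. Bound ligand separated on glass-fibre filters and counted; n = 3-6.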

Experiment [13] concerns the target T1, Adenosine receptor A1. Briefly: Displacement of [3H]DPCPX from human Adenosine A1 receptor expressed in CHO cells; range […]. In kind it is cell-based. The essentials:
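Competition binding on membranes of CHO cells stably expressing human A1 receptor, resuspended in 50 mM Tris HCl pH 7.4. Incubation 120 min at 25 °C with 1 nM [3H]DPCPX, 50 µg protein per assay and at least six to eight test concentrations. CHA defined nonspecific binding. Bound ligand separated on glass-fibre filters and counted; n = 3-6.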

In experiment [14] the target is T4, Adenosine receptor A3. Briefly: Displacement of [3H]MRE3008-F20 from human Adenosine A3 receptor expressed in HEK cells; range 0.23-0.40. In kind it is cell-based, HEK293.
The target of experiment [15] is T3, Adenosine receptor A2a. Briefly: Displacement of [3H]SCH-58,261 from human Adenosine A2A receptor expressed in HEK293 cells; range 122-187. The class given is cell-based.
The target of experiment [16] is T2, Adenosine receptor A2b. Briefly: Displacement of [3H]DPCPX from human Adenosine A2B receptor expressed in HEK293 cells; range 118-146. In kind it is cell-based. The essentials: as §1
The target in experiment [17] is T1, Adenosine receptor A1. Briefly: Displacement of [3H]DPCPX from human Adenosine A1 receptor expressed in CHO cells; range 248-276. The class given is cell-based.
Experiment [18] has as its target T3, Adenosine receptor A2a. Briefly: Displacement of [3H]SCH-58261 from human Adenosine A2A receptor expressed in HEK293 cells; range 23-40. The class given is cell-based.
Experiment [19] addresses T4, Adenosine receptor A3. Briefly: Displacement of [3H]MRE3008-F20 from human Adenosine A3 receptor expressed in HEK cells; range 0.11-0.18. In kind it is cell-based, HEK293.

T3 sequence (P29274 whole entry): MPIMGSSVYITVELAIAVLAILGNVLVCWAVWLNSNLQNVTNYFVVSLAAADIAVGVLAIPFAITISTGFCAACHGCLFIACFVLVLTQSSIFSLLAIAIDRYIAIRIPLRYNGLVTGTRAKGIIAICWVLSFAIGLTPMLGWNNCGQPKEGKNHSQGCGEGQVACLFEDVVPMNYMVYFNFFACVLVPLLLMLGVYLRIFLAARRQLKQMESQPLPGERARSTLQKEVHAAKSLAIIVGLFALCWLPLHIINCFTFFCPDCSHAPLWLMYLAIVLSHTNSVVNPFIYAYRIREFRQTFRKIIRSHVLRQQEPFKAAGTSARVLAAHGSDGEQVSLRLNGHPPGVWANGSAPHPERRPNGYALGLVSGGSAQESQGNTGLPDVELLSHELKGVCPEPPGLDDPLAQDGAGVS

The Ki is a dissociation constant, usually derived from enzyme kinetics or from competition with a known ligand. A low value points to higher affinity. With `CCCCn1cc2c(nc(NC(=O)Cc3ccccc3)n3nc(-c4ccco4)nc23)n1`, the Ki in experiment [1] stood at 602 nM; in experiment [2], 101 nM; in [3], 400 nM; in [6] it was 1.11 nM. Besides, the Ratio in experiment [4] was determined as 91; in experiment [5], 542.
By IC50 is commonly meant the midpoint of a concentration-inhibition curve. As for `Cn1cc2c(nc(NC(=O)Nc3ccccc3)n3nc(-c4ccco4)nc23)n1`, the IC50 in [7] is 2 nM. In addition, the Ki was 0.16 nM in experiment [8], 594 nM in experiment [9], 222 nM in experiment [10] and 381 nM in [11]. Besides, the Ratio in experiment [4] came to 1390; in experiment [5], 3710.
For `CCn1cc2c(nc(NC(=O)Nc3ccccc3Cl)n3nc(-c4ccco4)nc23)n1`, the Ki in experiment [12] turned out to be 97 nM; in experiment [13] it was 348 nM; in experiment [14] it was 0.3 nM; in experiment [15], 150 nM. The figures for the Ratio in experiment [4] and in experiment [5] were 323 and 1160, respectively.
`CCn1cc2c(nc(NC(=O)Nc3ccc(C)cc3)n3nc(-c4ccco4)nc23)n1`: the Ki was 132 nM in experiment [16], 262 nM in experiment [17], 30 nM in experiment [18] and 0.14 nM in [19]. Besides, the values for the Ratio in experiment [4] and in experiment [5] were 943 and 1870, respectively.
